In the library only some 1% were active in any assay of this set; here they are far more common.
Neddyl block – inhibitors of cullin neddylation, primary screen, biochemical, TR-FRET, uHTS, NAE and Ubc12; inhibition, % at 25 µM; 0.58% of 360,000 active; NEDD8-conjugating enzyme Ubc12 (Homo sapiens) + NEDD8-activating enzyme E1 regulatory …; in the data active = inhibition above about 36%
PKA-R2B act – activators of PKA-R2B holoenzyme, primary screen, biochemical, fluorescence polarization, Cy5-IP20, human; PKA-R2B holoenzyme dissociation; R2B truncated from residue 108, S112A mutant; 0% DMSO only, 100% 113 µM cGMP; activation, % at 11.4 µM; 0.079% of 340,000 active; AID 504700, 2011;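 active = activation above a cutoff set at the mean over all compounds plus 3 SD, cut at about 18% in these data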;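 also: higher means more holoenzyme dissociation and a rise in polarization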
Target sequence (P31323 whole entry, looked up, other chains not shown, the tested form may be a part): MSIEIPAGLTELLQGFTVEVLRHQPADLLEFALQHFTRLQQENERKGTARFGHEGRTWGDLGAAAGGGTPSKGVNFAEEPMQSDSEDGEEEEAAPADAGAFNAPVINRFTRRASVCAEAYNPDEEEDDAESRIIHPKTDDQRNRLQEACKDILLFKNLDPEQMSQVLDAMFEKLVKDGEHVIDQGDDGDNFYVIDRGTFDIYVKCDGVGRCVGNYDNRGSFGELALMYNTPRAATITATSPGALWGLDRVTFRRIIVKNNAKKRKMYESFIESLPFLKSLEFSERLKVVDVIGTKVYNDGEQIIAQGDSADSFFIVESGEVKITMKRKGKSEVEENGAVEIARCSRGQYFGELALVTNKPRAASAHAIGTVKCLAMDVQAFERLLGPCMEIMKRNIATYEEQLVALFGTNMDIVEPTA
Tn6 DDE FP – inhibitors of Tn6 peptide binding to fibrin DD(E), primary screen, biochemical, fluorescence polarization, human fibrin, Tn6 probe; inhibition, % at 8.3 µM; 0.21% of 370,000 active; AID 720509, 2013; Fibrin DD(E) TRITC-Tn6 fluorescence polarization displacement; Fibrinogen beta chain (Homo sapiens), P02675;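 active = inhibition above a per-campaign cutoff: mean of compounds within control limits plus 3 SD, cut at about 15% in these data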
Tn7 DDE FP – inhibitors of Tn7 peptide binding to fibrin DD(E), primary screen, biochemical, fluorescence polarization, human fibrin, Tn7 probe. 0.13% of 370,000 active. Fibrinogen beta chain (Homo sapiens), P02675. AID 720508, 2013. FP displacement of FITC-Tn7 peptide from fibrin DD(E); 0% = median of compound wells per plate. inhibition, % at 8.3 µM;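 active = inhibition above the mean of compounds falling within the control limits plus 3 SD of them, cut at about 14% in these data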
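Test system: human clot-derived fibrin DD(E) complex / Quantity: 2 µM final DD(E) protein / Incubation: 10 min plus 3 h, room temperature / Measured by: fluorescence polarization / Benchmarks: high control of 10 µM Aha-Tn7 peptide / Replicates: singlicate testing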
PKA-R1A activ – activators of PKA-R1A holoenzyme, primary screen, biochemical, fluorescence polarization, Cy5-IP20, bovine R1A, mouse PKAc. cAMP-dependent protein kinase type I-alpha regulatory subunit (Bos taurus) + …. PKA-R1A dissociation; scaled: DMSO 0%, 113 µM cGMP 100%. activation, % at 11.4 µM. 0.083% of 340,000 active. AID 504707, 2011;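 active = percent activation above the mean of all tested compounds plus 3 SD, cut at about 19% in these data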;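 also: higher means more PKAc released from R1A so a rise in polarization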
DDE Tn6 FP ctr – counter-screen hit for Tn6 peptide-fibrin DD(E) binding disruption. shares compounds with Tn6 DDE FP. TRITC-Tn6 fluorescence polarization displacement; 0% = median of compound wells, not DMSO. inhibition, % at 8.3 µM. 2% of 680 active;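 active = inhibition above the mean of test compounds lying between the control limits plus 3 SD of those, cut at about 14% in these data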
Tn6 DDE conf – inhibitors of Tn6 peptide binding to fibrin DD(E), confirmation, biochemical, fluorescence polarization, human fibrin, Tn6 probe; shares compounds with Tn6 DDE FP; FP displacement of TRITC-Tn6 peptide from DD(E); 0% = per-plate median of test wells; inhibition, % at 8.3 µM; 10% of 680 active; AID 720631, 2013;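 active = inhibition above the mean of compounds lying within the control limits plus 3 SD, cut at about 16% in these data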
Of the large screens only hits and unclear results are named; the others gave an inactive call (follow-up assays come after a bar, where shown).

O=C(Nc1nc2c(Br)cccc2s1)c1ccc2c(c1)OCCO2	Tn6 DDE FP 38.1 (no result: Neddyl block, PKA-R2B act, PKA-R1A activ) | DDE Tn6 FP ctr inactive | Tn6 DDE conf inactive
COc1ccc(C(=O)N(C)Cc2ccc(C)o2)cc1OC1CCN(C(C)=O)CC1	Tn6 DDE FP 16.1 | DDE Tn6 FP ctr inactive | Tn6 DDE conf inactive
O=C(COC(=O)c1ccccc1NC(=O)c1ccccc1)c1cccc([N+](=O)[O-])c1	Tn6 DDE FP 16.8 | DDE Tn6 FP ctr inactive | Tn6 DDE conf inactive
C=C1CCN(c2ccc(C(=O)NCc3ccc(OC)cc3)cc2[N+](=O)[O-])CC1	Tn6 DDE FP 15.3 | DDE Tn6 FP ctr inactive | Tn6 DDE conf inactive
CCCCN=C(N)NC(=O)c1ccccc1	none (no result: Neddyl block, PKA-R2B act, PKA-R1A activ)
CNc1nc(N)c([N+](=O)[O-])c(Nc2cccc(Br)c2)n1	none (no result: Neddyl block, PKA-R2B act, PKA-R1A activ)
CCCCCOCC1CC(C/C(C)=N/NC(N)=S)C(=O)O1 (stereo unspecified)	Tn6 DDE FP 15.5 | DDE Tn6 FP ctr inactive | Tn6 DDE conf inactive
N#CC(C#N)=c1ccc2c(c1)NC1(CCCCC1)N=2	Tn6 DDE FP 41.8 | DDE Tn6 FP ctr inactive | Tn6 DDE conf 34.4
c1nc(NCC2CC2)c2cc(-c3ccc4c(c3)OCO4)ccc2n1	none (no result: Neddyl block, PKA-R2B act, PKA-R1A activ)
CCS(=O)(=O)Nc1ccc(C2=NN(C(=O)c3ccco3)C(c3ccco3)C2)cc1 (stereo unspecified)	none
CCOC(=O)C(=CNc1ccc(C(F)(F)F)cc1)C(=O)OCC	none
COc1ccc(C(=O)N2CCCCCC2)cc1OC1CCN(C(C)=O)CC1	none
Cc1cc(O)ccc1N/C=C1\CCCC1=O	Tn6 DDE FP 29.6 | DDE Tn6 FP ctr inactive | Tn6 DDE conf inactive
O=C(COC(=O)CC1CC2CCC1C2)NC(=O)NCc1ccco1 (stereo unspecified)	Tn6 DDE FP 19.5 | DDE Tn6 FP ctr inactive | Tn6 DDE conf inactive
COc1ccc(OC)c(-c2nnc(SCC(=O)N3CCOCC3)o2)c1	Tn6 DDE FP 18.8 | DDE Tn6 FP ctr inactive | Tn6 DDE conf inactive
O=C(OCc1cc([N+](=O)[O-])cc2c1OCOC2)c1ccccn1	Tn6 DDE FP 17.5 | DDE Tn6 FP ctr inactive | Tn6 DDE conf inactive
CCCCN1C(=O)C(C(=O)OCc2ccccc2)CC2=C1CCCC2=O (stereo unspecified)	Tn6 DDE FP 21.3 | DDE Tn6 FP ctr inactive | Tn6 DDE conf inactive
COc1ccc(NC(=O)C2CCCN2C(=O)NC2CCCCC2)cc1 (stereo unspecified)	Tn6 DDE FP 17.4 | DDE Tn6 FP ctr inactive | Tn6 DDE conf inactive
CC(NC(=O)Nc1ccc(O)cc1)(C(F)(F)F)C(F)(F)F	Tn6 DDE FP 29.1 | DDE Tn6 FP ctr inactive | Tn6 DDE conf inactive
O=C(c1ccc(Cl)cc1)N1CCN(c2ccc(N3CCOCC3)nn2)CC1	none (not shown: Neddyl block)
O=C(N1CCc2ccccc2C1)n1cc(C(O)(c2ccccc2)c2ccccc2)nn1	none (no result: Neddyl block, PKA-R2B act, PKA-R1A activ)
COc1ccc(S(=O)(=O)N(C)CC(=O)Nc2ccccc2OC)cc1	Tn6 DDE FP 23.4 | DDE Tn6 FP ctr inactive | Tn6 DDE conf inactive
COc1ccc(C(=O)N/C(=C/c2ccco2)C(=O)NC2CCS(=O)(=O)C2)cc1 (stereo unspecified)	none
Nc1ncnc(Nc2cccc(F)c2)n1	none
COc1ccc(C2CC(=O)C(c3ccc(Cl)c(Cl)c3)=CN2Cc2ccccc2)cc1 (stereo unspecified)	none (no result: Neddyl block, PKA-R2B act, PKA-R1A activ)
